Test results reported in ChEMBL document CHEMBL1817631, “Synthesis and characterization of tritylthioethanamine derivatives with potent KSP inhibitory activity” (Bioorg Med Chem, 2011).
The source made the active and inactive calls. No cut-off for these calls is given here.

How the values were obtained:
HeLa [1] = test: Inhibition of bipolar spindle formation in human HeLa cells at 1 uM; assay type: functional, cell-based
Method in brief: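 HeLa cells were grown in MEM with Earle's BSS, 10% FBS, sodium bicarbonate and pyruvate at 37°C in 5% CO2. They were exposed to compound in DMSO for 4 h, with 0.1% DMSO as carrier control. Cells were fixed in −20°C methanol and immunostained for tubulin, with DNA counterstained. Bipolar spindle formation was scored in 100 mitotic cells per condition.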

HeLa [2] = test: Effect on interphase microtubule organization in human HeLa cells at 1 uM; assay type: functional, cell-based
Method in brief: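 HeLa cells were grown in MEM/Earle's BSS with 10% FBS at 37 °C and 5% CO2, then treated 4 h with 1 μM compound or 0.1% DMSO carrier. Cells were fixed in 100% MeOH at −20 °C and blocked in PBS-5% BSA. They were stained overnight at 4 °C with mouse anti-tubulin and for DNA, then imaged by epifluorescence with structured illumination.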

[3] = biological target: Kinesin-like protein KIF2C (Homo sapiens) (UniProt Q99661); test: Inhibition of MACK
Kinesin-like protein KIF2C (Homo sapiens), sequence (Q99661 whole entry, the tested form may be a part): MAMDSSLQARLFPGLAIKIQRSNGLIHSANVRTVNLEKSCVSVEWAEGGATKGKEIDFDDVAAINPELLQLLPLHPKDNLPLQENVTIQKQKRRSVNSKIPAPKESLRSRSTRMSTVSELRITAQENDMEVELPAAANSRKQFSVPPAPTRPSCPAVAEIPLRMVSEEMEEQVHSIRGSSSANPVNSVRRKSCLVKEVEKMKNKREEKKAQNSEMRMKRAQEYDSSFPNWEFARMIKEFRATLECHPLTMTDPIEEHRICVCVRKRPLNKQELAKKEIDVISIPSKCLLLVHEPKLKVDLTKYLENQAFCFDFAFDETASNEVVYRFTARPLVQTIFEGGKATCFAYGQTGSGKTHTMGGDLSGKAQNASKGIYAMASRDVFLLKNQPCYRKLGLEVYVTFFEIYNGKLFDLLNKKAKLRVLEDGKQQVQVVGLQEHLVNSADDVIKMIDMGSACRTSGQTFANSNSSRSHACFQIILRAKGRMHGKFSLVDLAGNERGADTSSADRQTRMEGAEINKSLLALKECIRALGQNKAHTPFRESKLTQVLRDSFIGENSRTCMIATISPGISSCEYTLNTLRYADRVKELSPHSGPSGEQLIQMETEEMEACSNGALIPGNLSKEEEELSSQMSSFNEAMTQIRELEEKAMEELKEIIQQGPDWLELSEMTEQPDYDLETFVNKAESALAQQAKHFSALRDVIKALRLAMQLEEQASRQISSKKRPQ
Method in brief: (§1)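 Microtubule-activated ATPase end-point assay with kinesin motor domain at 0.08 μg/μl final. Reactions were started with 2 mM ATP, run 5 min at room temperature, and stopped with CytoPhos. After 10 min more, absorbance was read at 650 nm. Compounds were tested at 0.25–10 μM against a 0.1% DMSO control, in triplicate. IC50 came from four-parameter non-linear regression.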

[4] = biological target: Centromere-associated protein E (Homo sapiens) (UniProt Q02224); test: Inhibition of CENP-E; method in brief: as §1
Centromere-associated protein E (Homo sapiens), sequence (Q02224 whole entry): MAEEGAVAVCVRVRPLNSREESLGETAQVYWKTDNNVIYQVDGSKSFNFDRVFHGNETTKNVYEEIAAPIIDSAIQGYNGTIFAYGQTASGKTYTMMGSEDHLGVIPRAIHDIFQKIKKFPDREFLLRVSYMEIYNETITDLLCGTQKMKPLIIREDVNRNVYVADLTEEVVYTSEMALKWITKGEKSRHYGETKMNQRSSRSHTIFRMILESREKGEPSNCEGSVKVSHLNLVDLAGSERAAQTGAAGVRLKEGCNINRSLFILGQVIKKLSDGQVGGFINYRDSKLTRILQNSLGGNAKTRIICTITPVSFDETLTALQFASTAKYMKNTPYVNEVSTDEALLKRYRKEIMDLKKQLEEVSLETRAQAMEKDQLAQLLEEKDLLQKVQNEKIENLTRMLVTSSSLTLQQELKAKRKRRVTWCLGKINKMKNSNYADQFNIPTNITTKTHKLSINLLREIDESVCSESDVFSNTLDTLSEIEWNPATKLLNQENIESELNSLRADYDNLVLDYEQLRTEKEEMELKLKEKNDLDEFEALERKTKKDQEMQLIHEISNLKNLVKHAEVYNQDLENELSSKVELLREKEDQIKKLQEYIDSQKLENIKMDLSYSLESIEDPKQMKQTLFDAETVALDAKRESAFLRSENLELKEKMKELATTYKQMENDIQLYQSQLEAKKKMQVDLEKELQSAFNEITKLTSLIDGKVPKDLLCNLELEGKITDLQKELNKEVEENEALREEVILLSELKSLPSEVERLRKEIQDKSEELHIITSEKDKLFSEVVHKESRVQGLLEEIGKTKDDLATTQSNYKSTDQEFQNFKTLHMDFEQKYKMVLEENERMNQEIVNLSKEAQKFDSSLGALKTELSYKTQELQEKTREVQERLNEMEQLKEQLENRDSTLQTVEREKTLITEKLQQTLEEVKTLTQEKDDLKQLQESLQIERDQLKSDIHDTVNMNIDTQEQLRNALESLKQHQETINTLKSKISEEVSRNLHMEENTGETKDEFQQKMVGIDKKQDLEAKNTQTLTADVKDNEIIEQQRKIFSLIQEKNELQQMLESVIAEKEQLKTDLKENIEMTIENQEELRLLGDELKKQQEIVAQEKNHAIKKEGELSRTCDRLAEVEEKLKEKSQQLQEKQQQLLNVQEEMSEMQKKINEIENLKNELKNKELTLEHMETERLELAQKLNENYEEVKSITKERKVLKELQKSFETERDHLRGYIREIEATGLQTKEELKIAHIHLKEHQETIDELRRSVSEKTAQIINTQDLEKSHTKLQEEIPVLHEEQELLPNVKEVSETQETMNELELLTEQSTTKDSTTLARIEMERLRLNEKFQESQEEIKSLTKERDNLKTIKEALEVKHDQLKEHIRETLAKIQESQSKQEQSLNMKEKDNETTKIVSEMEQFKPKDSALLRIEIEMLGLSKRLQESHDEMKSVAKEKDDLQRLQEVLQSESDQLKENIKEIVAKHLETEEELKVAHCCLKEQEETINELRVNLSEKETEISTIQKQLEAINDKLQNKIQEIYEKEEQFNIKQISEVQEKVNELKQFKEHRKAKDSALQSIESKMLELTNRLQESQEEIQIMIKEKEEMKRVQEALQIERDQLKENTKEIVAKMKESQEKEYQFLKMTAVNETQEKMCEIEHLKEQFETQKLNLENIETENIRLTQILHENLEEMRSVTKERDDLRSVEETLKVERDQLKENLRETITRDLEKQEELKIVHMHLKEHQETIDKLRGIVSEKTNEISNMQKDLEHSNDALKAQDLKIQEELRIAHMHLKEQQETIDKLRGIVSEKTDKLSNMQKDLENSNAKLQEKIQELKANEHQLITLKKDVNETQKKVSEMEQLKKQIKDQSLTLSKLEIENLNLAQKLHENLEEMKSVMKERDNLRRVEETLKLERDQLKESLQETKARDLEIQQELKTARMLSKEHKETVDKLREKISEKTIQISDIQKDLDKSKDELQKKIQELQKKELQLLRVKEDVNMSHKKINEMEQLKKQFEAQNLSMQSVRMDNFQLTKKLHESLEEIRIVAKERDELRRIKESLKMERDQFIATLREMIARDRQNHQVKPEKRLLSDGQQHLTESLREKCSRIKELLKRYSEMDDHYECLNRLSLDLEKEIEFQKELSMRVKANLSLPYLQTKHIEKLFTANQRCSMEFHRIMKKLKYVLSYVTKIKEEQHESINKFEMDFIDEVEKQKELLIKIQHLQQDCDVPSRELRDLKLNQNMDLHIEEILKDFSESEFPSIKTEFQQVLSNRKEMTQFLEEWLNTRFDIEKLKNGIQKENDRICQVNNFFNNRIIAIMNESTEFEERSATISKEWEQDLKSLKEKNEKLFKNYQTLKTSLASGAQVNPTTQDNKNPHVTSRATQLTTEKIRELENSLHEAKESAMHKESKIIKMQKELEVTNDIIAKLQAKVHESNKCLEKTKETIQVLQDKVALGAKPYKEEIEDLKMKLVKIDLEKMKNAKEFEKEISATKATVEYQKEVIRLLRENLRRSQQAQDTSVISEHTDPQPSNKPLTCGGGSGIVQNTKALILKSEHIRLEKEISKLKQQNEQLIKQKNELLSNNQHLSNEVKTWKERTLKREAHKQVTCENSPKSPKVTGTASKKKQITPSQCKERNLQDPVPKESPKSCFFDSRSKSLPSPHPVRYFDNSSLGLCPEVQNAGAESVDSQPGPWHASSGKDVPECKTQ

[5] = biological target: Chromosome-associated kinesin KIF4A (Homo sapiens) (UniProt O95239); test: Inhibition of chromokinesin
Chromosome-associated kinesin KIF4A (Homo sapiens), sequence (O95239 whole entry): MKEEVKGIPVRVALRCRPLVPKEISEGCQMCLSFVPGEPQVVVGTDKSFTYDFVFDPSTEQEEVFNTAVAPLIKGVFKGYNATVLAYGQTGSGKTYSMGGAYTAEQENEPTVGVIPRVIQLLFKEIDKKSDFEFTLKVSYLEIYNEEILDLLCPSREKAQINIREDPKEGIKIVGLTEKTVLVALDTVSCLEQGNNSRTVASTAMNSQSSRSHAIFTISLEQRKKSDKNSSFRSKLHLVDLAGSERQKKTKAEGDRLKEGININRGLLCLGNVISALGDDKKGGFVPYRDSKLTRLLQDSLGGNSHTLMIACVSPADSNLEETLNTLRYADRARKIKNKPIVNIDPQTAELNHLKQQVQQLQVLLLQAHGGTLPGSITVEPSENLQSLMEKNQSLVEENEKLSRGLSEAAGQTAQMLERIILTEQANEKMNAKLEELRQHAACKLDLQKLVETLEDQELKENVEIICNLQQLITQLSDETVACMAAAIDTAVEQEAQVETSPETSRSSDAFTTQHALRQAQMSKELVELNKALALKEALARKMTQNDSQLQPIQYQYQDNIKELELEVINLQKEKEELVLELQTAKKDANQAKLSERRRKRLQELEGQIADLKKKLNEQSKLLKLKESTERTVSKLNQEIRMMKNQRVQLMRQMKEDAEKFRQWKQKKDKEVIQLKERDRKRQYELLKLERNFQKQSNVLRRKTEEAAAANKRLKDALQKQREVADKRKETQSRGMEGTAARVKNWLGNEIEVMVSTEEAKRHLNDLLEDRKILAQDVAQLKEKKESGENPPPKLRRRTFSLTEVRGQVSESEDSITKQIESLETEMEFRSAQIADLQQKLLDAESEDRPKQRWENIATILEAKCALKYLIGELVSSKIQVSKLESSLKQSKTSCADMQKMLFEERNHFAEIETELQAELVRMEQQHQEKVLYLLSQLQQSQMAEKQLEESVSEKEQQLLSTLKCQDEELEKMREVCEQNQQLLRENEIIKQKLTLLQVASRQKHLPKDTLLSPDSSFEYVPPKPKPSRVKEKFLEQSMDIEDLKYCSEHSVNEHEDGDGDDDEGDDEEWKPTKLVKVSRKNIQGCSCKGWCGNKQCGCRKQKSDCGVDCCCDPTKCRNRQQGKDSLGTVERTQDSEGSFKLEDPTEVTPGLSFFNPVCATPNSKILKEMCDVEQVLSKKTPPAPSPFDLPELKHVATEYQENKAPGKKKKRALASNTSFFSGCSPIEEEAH

HeLa [6] = test: Induction of KSP depletion in human HeLa cells after 4 hrs by immunofluorescence analysis; assay type: functional, cell-based
Method in brief: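 HeLa cells were treated 4 h across a concentration series of compound in DMSO, then fixed in 100% MeOH at −20 °C. They were probed overnight at 4 °C with mouse anti-KSP and rabbit anti-EB1 to mark microtubules, with Alexa Fluor secondaries and DNA counterstain. KSP (green channel) images were taken at equivalent exposure times.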

HeLa [7] = test: Induction of KSP depletion in human HeLa cells after 4 hrs by immunofluorescence analysis relative to STLC; assay type: functional
Method in brief: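 HeLa cells in MEM/Earle's BSS with 10% FBS at 37°C, 5% CO2 were exposed 4 h to DMSO-dissolved compound over a range of doses. They were then fixed in 100% MeOH at −20°C (≥30 min), rehydrated in PBS, blocked in PBS-5% BSA, and stained overnight at 4°C with mouse anti-KSP plus rabbit anti-EB1 (microtubules). DNA was counterstained. Green channel was imaged at equal exposure.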

[8] = biological target: T1, Kinesin-like protein Klp61F (Drosophila melanogaster) (UniProt P46863); test: Inhibition of Drosophila melanogaster Klp61F in S2 cells at 100 uM up to 7 hrs by immunofluorescence analysis; assay type: cell-based
T1 sequence (whole entry): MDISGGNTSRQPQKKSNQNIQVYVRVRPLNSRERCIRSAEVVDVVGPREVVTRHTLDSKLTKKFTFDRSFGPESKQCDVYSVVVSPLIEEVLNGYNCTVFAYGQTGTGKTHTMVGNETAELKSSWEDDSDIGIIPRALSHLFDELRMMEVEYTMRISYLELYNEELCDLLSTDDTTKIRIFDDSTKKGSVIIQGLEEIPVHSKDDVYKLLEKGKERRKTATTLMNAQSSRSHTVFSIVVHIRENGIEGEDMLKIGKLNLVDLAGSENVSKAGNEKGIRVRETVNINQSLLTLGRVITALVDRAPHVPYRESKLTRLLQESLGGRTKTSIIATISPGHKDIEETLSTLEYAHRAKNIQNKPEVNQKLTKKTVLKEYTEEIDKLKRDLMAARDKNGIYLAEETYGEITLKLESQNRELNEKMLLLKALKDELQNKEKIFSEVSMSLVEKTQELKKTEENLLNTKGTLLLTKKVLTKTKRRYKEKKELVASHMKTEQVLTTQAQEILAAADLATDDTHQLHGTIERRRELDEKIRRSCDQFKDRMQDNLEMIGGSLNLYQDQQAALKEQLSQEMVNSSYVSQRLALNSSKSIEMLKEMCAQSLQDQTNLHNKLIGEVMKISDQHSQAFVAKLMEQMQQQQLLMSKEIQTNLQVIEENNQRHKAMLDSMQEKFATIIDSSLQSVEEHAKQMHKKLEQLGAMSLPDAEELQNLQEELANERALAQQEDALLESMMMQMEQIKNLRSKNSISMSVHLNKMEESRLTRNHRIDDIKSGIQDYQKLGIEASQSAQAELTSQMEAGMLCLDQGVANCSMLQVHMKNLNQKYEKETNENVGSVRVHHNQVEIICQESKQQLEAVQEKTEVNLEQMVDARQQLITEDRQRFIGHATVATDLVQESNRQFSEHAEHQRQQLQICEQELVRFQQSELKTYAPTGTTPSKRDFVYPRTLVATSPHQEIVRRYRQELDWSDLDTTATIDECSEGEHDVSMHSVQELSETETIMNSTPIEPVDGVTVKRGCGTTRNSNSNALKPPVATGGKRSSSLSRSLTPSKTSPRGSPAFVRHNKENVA
Method in brief: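 Drosophila S2 cells were exposed to compound over a three-log concentration range up to 100 μM, with treatments extending up to 7 h. Bipolar spindle formation was scored by immunofluorescence.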

[9] = Inhibition of bipolar spindle formation in Strongylocentrotus purpuratus eggs; assay type: functional, Egg
Method in brief: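 S. purpuratus eggs (gametes released with 0.5M KCl) were fertilized in artificial seawater with 2 mM 3-amino triazole and stripped of envelopes 20 min post-fertilization. They were then cultured with 0.1% DMSO or inhibitor at 100 nM–100 μM, fixed at first mitosis and stained for microtubules and DNA. 100 cells per condition were scored for bipolar spindles to derive EC50.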

CCRF-CEM = test: Growth inhibition of human CCRF-CEM cells; assay type: functional
HL-60(TB) = test: Growth inhibition of human HL-60(TB) cells; assay type: functional
K562 = test: Growth inhibition of human K562 cells; assay type: functional
MOLT-4 = test: Growth inhibition of human MOLT4 cells; assay type: functional
[10] = Growth inhibition of human […] cells; assay type: functional
SR = test: Growth inhibition of human SR cells; assay type: functional
A549 = test: Growth inhibition of human A549 cells; assay type: functional
EKVX = test: Growth inhibition of human EKVX cells; assay type: functional
HOP-62 = test: Growth inhibition of human HOP62 cells; assay type: functional
NCI-H226 = test: Growth inhibition of human NCI-H226 cells; assay type: functional
NCI-H322M = test: Growth inhibition of human NCI-H322M cells; assay type: functional
NCI-H522 = test: Growth inhibition of human NCI-H522 cells; assay type: functional
COLO 205 = test: Growth inhibition of human COLO205 cells; assay type: functional
HCC 2998 = test: Growth inhibition of human HCC2998 cells; assay type: functional
HCT-15 = test: Growth inhibition of human HCT15 cells; assay type: functional
HT-29 = test: Growth inhibition of human HT-29 cells; assay type: functional
KM12 = test: Growth inhibition of human KM12 cells; assay type: functional
SW-620 = test: Growth inhibition of human SW620 cells; assay type: functional
SF-268 = test: Growth inhibition of human SF268 cells; assay type: functional
SF-295 = test: Growth inhibition of human SF295 cells; assay type: functional
SF-539 = test: Growth inhibition of human SF539 cells; assay type: functional
SNB-19 = test: Growth inhibition of human SNB19 cells; assay type: functional
U-251 = test: Growth inhibition of human U251 cells; assay type: functional
LOX IMVI = test: Growth inhibition of human LOXIMVI cells; assay type: functional
Malme-3M = test: Growth inhibition of human MALME-3M cells; assay type: functional
M14 = test: Growth inhibition of human M14 cells; assay type: functional
SK-MEL-2 = test: Growth inhibition of human SK-MEL-2 cells; assay type: functional
SK-MEL-28 = test: Growth inhibition of human SK-MEL-28 cells; assay type: functional
SK-MEL-5 = test: Growth inhibition of human SK-MEL-5 cells; assay type: functional
UACC-257 = test: Growth inhibition of human UACC257 cells; assay type: functional
UACC-62 = test: Growth inhibition of human UACC62 cells; assay type: functional
OVCAR-3 = test: Growth inhibition of human OVCAR3 cells; assay type: functional
OVCAR-4 = test: Growth inhibition of human OVCAR4 cells; assay type: functional
OVCAR-5 = test: Growth inhibition of human OVCAR5 cells; assay type: functional
OVCAR-8 = test: Growth inhibition of human OVCAR8 cells; assay type: functional
SK-OV-3 = test: Growth inhibition of human SKOV3 cells; assay type: functional
786-0 = test: Growth inhibition of human 786-0 cells; assay type: functional
ACHN = test: Growth inhibition of human ACHN cells; assay type: functional
CAKI-1 = test: Growth inhibition of human Caki1 cells; assay type: functional
SN12C = test: Growth inhibition of human SN12C cells; assay type: functional
TK-10 = test: Growth inhibition of human TK10 cells; assay type: functional
UO-31 = test: Growth inhibition of human UO31 cells; assay type: functional

## COc1ccc(C(SC[C@H](N)CO)(c2ccccc2)c2ccccc2)cc1
HeLa [1]
  inhibition: Active
HeLa [2]
  Activity: inactive
[3]
  inhibition: inactive
[4]
  inhibition: inactive
[5]
  inhibition: inactive
HeLa [6]
  Activity: Dose-dependent effect
HeLa [7]
  fold change (FC): 1.63
[8]
  inhibition: inactive
[9]
  EC50: 28000 nM
CCRF-CEM
  GI50: 100 nM
HL-60(TB)
  GI50: 190 nM
K562
  GI50: 60 nM
MOLT-4
  GI50: 280 nM
[10]
  GI50: 30 nM
SR
  GI50: 10 nM
A549
  GI50: 330 nM
EKVX
  GI50: 510 nM
HOP-62
  GI50: 510 nM
NCI-H226
  GI50: 2750 nM
NCI-H322M
  GI50: 110 nM
NCI-H522
  GI50: 220 nM
COLO 205
  GI50: 80 nM
HCC 2998
  GI50: 50 nM
HCT-15
  GI50: 210 nM
HT-29
  GI50: 340 nM
KM12
  GI50: 220 nM
SW-620
  GI50: 70 nM
SF-268
  GI50: 110 nM
SF-295
  GI50: 280 nM
SF-539
  GI50: 260 nM
SNB-19
  GI50: 250 nM
U-251
  GI50: 190 nM
LOX IMVI
  GI50: 490 nM
Malme-3M
  GI50: 360 nM
M14
  GI50: 20 nM
SK-MEL-2
  GI50: 240 nM
SK-MEL-28
  GI50: 620 nM
SK-MEL-5
  GI50: 60 nM
UACC-257
  GI50: 540 nM
UACC-62
  GI50: 250 nM
OVCAR-3
  GI50: 200 nM
OVCAR-4
  GI50: 1620 nM
OVCAR-5
  GI50: 390 nM
OVCAR-8
  GI50: 420 nM
SK-OV-3
  GI50: 80 nM
786-0
  GI50: 440 nM
ACHN
  GI50: 490 nM
CAKI-1
  GI50: 450 nM
SN12C
  GI50: 320 nM
TK-10
  GI50: 460 nM
UO-31
  GI50: 1100 nM

## COc1ccc(C(SC[C@H](N)C(=O)O)(c2ccccc2)c2ccccc2)cc1
[8]
  inhibition: inactive
